Source: ChEMBL document CHEMBL3525967, “In vitro glucuronidation of the antibacterial triclocarban and its oxidative metabolites” (Drug Metab Dispos, 2012)

Experiments:
[1] = Drug metabolism in microsomes (unknown origin) assessed as retention time treated with 10 uM triclocarban by LC-UV-MS method; format: ADME, Microsome
[2] = Drug level in Swiss webster mouse urine treated with triclocarban at 5 mg/kg, po by LC-MS analysis; format: ADME, organism-based; design: dose 5 mg/kg, route oral; conditions: in vivo
Outline: (§1)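 TCC given by oral gavage as 1 mg/mL in 20/80 DMSO/PEG400, at 1 mg/kg (rats) or 5 mg/kg (mice). Animals in metabolic cages (mice two per cage, rats singly), blank urine taken 24 h before dosing. Urine collected 0-24 h and 24-48 h and analysed by online-LC-MS.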

[3] = Drug level in Sprague-Dawley rat urine treated with triclocarban at 1 mg/kg, po by LC-MS analysis; format: ADME, organism-based; design: dose 1 mg/kg, route oral; conditions: in vivo; outline: as §1
Liver microsome [4] = experiment: Drug metabolism in Sprague-Dawley rat liver microsomes assessed as retention time treated with 6-hydroxy-triclocarban by LC-UV-MS method in presence of UDPGA; format: ADME
[5] = biological target: T1, UDP-glucuronosyltransferase 1A9 (Homo sapiens, UniProt O60656); experiment: Activity of human UGT1A9 expressed in baculovirus infected insect sf9 cells assessed as enzyme-mediated drug metabolism treated with triclocarban incubated for 5 mins prior to UDPGA addition measured after 30 mins by LC-ESI-MS analysis; format: ADME; conditions: sf9, 0.5 h
T1 sequence (O60656 whole entry): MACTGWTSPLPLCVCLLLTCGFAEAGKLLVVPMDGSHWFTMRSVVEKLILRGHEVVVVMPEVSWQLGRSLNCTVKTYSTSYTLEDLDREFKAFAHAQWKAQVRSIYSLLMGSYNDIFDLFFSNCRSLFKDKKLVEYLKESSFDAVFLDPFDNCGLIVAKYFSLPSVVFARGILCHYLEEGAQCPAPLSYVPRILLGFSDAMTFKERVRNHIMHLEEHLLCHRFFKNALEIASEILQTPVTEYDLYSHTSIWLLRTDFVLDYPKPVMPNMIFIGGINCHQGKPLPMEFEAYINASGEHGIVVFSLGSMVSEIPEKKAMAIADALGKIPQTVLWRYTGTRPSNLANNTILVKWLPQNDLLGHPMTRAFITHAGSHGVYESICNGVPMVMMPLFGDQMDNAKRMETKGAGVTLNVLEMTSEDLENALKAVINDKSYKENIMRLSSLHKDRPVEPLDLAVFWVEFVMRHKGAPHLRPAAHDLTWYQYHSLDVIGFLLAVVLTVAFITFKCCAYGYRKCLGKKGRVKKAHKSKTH
Outline: (§2)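 Microsomes or Sf-9 Supersomes (5 µg protein in 200 µL 100 mM potassium phosphate pH 7.4) pre-treated with alamethicin on ice 15 min; substrate 10 µM final (2% DMSO), MgCl2 and saccharolactone 10 mM each; 5 min preincubation at 37 °C, then UDPGA to start. Samples taken at 5, 10, 15, 30 min (or 2, 5, 10, 15 min) into ACN with internal standard; LC-UV-ESI-MS/MS.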

[6] = Drug level in cynomolgus monkey liver microsomes treated with triclocarban incubated for 5 mins prior to UDPGA addition measured after 30 mins by LC-UV-ESI-MS/MS analysis; format: ADME, Macaca fascicularis; conditions: 0.5 h; outline: as §2
Liver = experiment: Drug level in B6C3F1 mouse liver microsomes treated with triclocarban incubated for 5 mins prior to UDPGA addition measured after 30 mins by LC-UV-ESI-MS/MS analysis; format: ADME; conditions: 0.5 h; outline: as §2
Liver microsome [7] = experiment: Drug level in human liver microsomes treated with triclocarban incubated for 5 mins prior to UDPGA addition measured after 30 mins by LC-UV-ESI-MS/MS analysis; format: ADME; conditions: 0.5 h; outline: as §2
[8] = Drug level in human kidney microsomes treated with triclocarban incubated for 5 mins prior to UDPGA addition measured after 30 mins by LC-UV-ESI-MS/MS analysis; format: ADME; conditions: 0.5 h; outline: as §2
[9] = Drug excretion in human urine assessed as retention time treated with triclocarban by LC-UV-MS method; format: ADME

| Structure (SMILES) | Retention_time [1] [min] | Drug metabolism [2] | Drug metabolism [3] | Retention_time (Liver microsome [4]) [min] | Drug metabolism [5] | Drug metabolism [6] | Drug metabolism (Liver) | Drug metabolism (Liver microsome [7]) | Drug metabolism [8] | Retention_time [9] [min] |
| --- | --- | --- | --- | --- | --- | --- | --- | --- | --- | --- |
| O=C(Nc1ccc(Cl)c(Cl)c1)Nc1ccc(Cl)cc1OC1O[C@H](C(=O)O)[C@@H](O)[C@H](O)[C@H]1O (stereo not given in full) | 2.5 | metabolite_detected | metabolite_detected | – | – | – | – | – | – | – |
| O=C(Nc1ccc(Cl)cc1)Nc1cc(Cl)c(Cl)cc1OC1O[C@H](C(=O)O)[C@@H](O)[C@H](O)[C@H]1O (stereo not given in full) | – | metabolite_detected | metabolite_detected | 2.51 | – | – | – | – | – | – |
| O=C(O)[C@H]1OC(N(C(=O)Nc2ccc(Cl)cc2)c2ccc(Cl)c(Cl)c2)[C@H](O)[C@@H](O)[C@@H]1O (stereo not given in full) | – | metabolite_detected | – | – | metabolite_detected | metabolite_detected | metabolite_detected | metabolite_detected | metabolite_detected | 1.97 |
| O=C(O)[C@H]1OC(N(C(=O)Nc2ccc(Cl)c(Cl)c2)c2ccc(Cl)cc2)[C@H](O)[C@@H](O)[C@@H]1O (stereo not given in full) | – | metabolite_detected | – | – | metabolite_detected | metabolite_detected | metabolite_detected | metabolite_detected | metabolite_detected | 2.07 |
| O=C(Nc1ccc(Cl)c(Cl)c1)Nc1ccc(Cl)c(OC2O[C@H](C(=O)O)[C@@H](O)[C@H](O)[C@H]2O)c1 (stereo not given in full) | – | metabolite_detected | metabolite_detected | 2.26 | – | – | – | – | – | – |
| O=C(Nc1ccc(Cl)cc1)Nc1ccc(Cl)cc1 | 4.36 | – | – | – | – | – | – | – | – | – |
| O=C(Nc1ccc(Cl)c(Cl)c1)Nc1ccc(Cl)cc1OS(=O)(=O)O | 3.46 | – | – | – | – | – | – | – | – | – |
